PLC-beta3 inh: human PLC-beta3 inhibitors, primary screen, biochemical, fluorescence; Purified PLC-beta3, fluorogenic substrate; inhibition, % at 12.2 µM; hit rate 0.18% among 370,000; in the data active means inhibition above about 11%;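 further: 0% = median of compound wells on plate and 100% = full blocker control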
ADAM10 inh: human ADAM10 inhibitors, primary screen, biochemical, QFRET, HTS; inhibition, % at 7 µM; hit rate 0.62% among 370,000; Disintegrin and metalloproteinase domain-containing protein 10 (Homo sapiens), O14672; recombinant ADAM10, EDANS/DABCYL FRET peptide cleavage, 3 h;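 active means inhibition above a per-campaign cutoff equal to the mean of compounds falling between control-based bounds plus 3 SD, cut at about 20% in these data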;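 further: 0% = DMSO wells while the 100% control is not disclosed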
ADAM17 inh: ADAM17 inhibitors, primary screen, biochemical, QFRET; AID 720648, 2013; inhibition, % at 6.95 µM; Disintegrin and metalloproteinase domain-containing protein 17 (Homo sapiens), P78536; recombinant ADAM17, EDANS/DABCYL FRET peptide cleavage; hit rate 0.83% among 370,000;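 active means inhibition above the mean of compounds lying between control limits plus 3 SD, set per campaign, cut at about 8.5% in these data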;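 further: 0% = DMSO-only wells as the low control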
Target sequence (P78536 215-824 limits assumed): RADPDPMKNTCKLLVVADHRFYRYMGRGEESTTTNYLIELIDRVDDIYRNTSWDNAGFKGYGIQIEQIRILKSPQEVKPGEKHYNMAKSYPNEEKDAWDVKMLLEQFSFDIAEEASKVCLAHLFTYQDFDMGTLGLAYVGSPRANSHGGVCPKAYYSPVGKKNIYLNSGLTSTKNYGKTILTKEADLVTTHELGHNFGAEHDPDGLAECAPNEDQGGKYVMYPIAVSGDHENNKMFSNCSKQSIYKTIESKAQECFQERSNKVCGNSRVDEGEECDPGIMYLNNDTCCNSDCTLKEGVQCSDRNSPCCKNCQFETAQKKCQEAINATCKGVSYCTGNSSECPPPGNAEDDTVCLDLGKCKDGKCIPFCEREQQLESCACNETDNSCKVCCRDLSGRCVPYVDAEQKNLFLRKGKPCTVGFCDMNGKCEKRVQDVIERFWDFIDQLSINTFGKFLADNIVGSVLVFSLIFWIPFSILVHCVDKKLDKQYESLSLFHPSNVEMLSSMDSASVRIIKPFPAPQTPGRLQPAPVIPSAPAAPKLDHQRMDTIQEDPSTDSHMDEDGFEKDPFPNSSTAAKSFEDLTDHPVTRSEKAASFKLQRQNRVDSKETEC
PLCg1 inh: PLC-gamma1 enzyme inhibitors, primary screen, biochemical, fluorescence, purified enzyme. hit rate 0.84% among 370,000. fluorogenic substrate. inhibition, % at 12.2 µM. AID 720700, 2013
Tb MetRS inh: T. brucei MetRS inhibitors, primary screen, biochemical, luminescence; purified T. brucei MetRS, ATP depletion, Kinase-Glo luminescence; hit rate 0.4% among 360,000; methionyl-tRNA synthetase (Trypanosoma brucei brucei); inhibition, % at 11.9 µM;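 active means inhibition above a per-plate cutoff of the control wells' mean inhibition plus 3 SD, cut at about 5.5% in these data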;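 further: 0% = DMSO wells median and 100% = median of wells with control inhibitor compound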
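Test system: purified T. brucei MetRS enzyme. Also added: ATP, methionine and E. coli bulk tRNA substrates. Compound: 11.9 µM single point. Schedule: 15 min enzyme-compound preincubation, 2 h reaction, 10 min detection, 25 °C. Signal: luciferase luminescence of residual ATP, Kinase-Glo. Evaluation: percent inhibition versus plate control medians. Controls: DMSO wells, low control.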
PLCg1 ctr: PLC-gamma1 enzyme inhibitors, counter-screen for PLC-beta3 inhibitor project, biochemical, fluorescence; shares compounds with PLCg1 inh; purified PLC-gamma1, fluorogenic substrate; inhibition, % at 12.3 µM; hit rate 3.1% among 3,300; AID 743258, 2014
PLCb3 confirm: PLC-beta3 inhibitor confirmation, biochemical, fluorescence, purified enzyme | shares compounds with PLCg1 inh | fluorogenic substrate fluorescence | inhibition, % at 12.3 µM | hit rate 1% among 3,300; in the data active means inhibition above about 11%
* = called active by the depositor; · = no result given. Only some compounds are listed: those with a hit (about 2.3% of all), similar ones and a draw of the others. Unless noted, no stated cut-off is given here; in the data, active means inhibition above about 9.5%; inactive means the rest.

SMILES	PLC-beta3 inh	ADAM10 inh	ADAM17 inh	PLCg1 inh	Tb MetRS inh	PLCg1 ctr	PLCb3 confirm
CNS(=O)(=O)c1cn(CC(=O)N(C)Cc2ccccc2)cc1S(=O)(=O)NC	-1	-1	3	4	-1	·	·
COc1ccc(/C=N/NC2=NCCCCC2)cc1	1	5	-2	10*	0	-2	1
c1ccc(-c2nnc(SCC3CCCCO3)nc2-c2ccccc2)cc1 (stereo unspecified)	7	2	6	17*	-1	-2	1
COc1ccc(N2CCN(c3cncc(C)n3)CC2)cc1	5	4	1	0	0	·	·
O=C(NCc1cccs1)C1CCN(c2nc3ccccc3o2)CC1	3	4	2	9.7*	-2	-2	-4
CCCN1CNC(=S)N(c2ccccc2OCC)C1	2	11	-1	5	0	·	·
CC(Oc1ccc(Br)cc1)C(=O)NCCCN1CCCC1=O (stereo unspecified)	1	-4	3	1	-1	·	·
CC1=NN(Cc2ccccc2)C(=O)C1	7	4	2	13*	0	-5	-3
O=C(NCCc1ccc(O)cc1)c1[nH]c(C(F)(F)F)nc1-c1ccccc1	4	3	6	13*	0	-8	-5
CN(C)c1nc2c(c(=O)[nH]c(=O)n2C)n1Cc1ccccc1Br	11	11	1	11*	0	-4	-2
CCCCN1CNC(=S)N(c2ccccc2OCC)C1	3	1	0	11*	0	1	4
O=C(COc1ccc2c(-c3ccccc3)cc(=O)oc2c1)N1C[C@H]2C[C@@H](C1)c1cccc(=O)n1C2	-2	-15	1	-1	-1	·	·
Nc1c(Br)c(=O)[nH]c(=O)n1-c1ccccc1	-2	-7	-5	-2	0	·	·
CO[C@@H]1CN(C)C(=O)c2cc(NC(=O)NC3CCCCC3)ccc2OC[C@@H](C)N(CC2CCOCC2)C[C@@H]1C	5	-6	-1	-3	0	·	·
CC#CCN1c2ccccc2[C@]23C[C@@H](C(=O)OC)N(C(=O)NC4CCCCC4)C2=NC(C(=O)OC)=C(C(=O)OC)[C@H]13	10	0	3	3	-1	·	·
O=C(Cc1ccccc1Cl)Nc1cccc(S(=O)(=O)N2CCOCC2)c1	2	10	5	9.9*	1	-3	-3
CCCCNC(=S)NNC(=O)c1csc(CC)c1	14*	-1	0	-2	0	-7	13*
CCOC(=O)n1c(=O)n(Cc2ccc(Cl)cc2Cl)c2ccccc21	4	13	6	10*	-1	-1	-3
CC(C)COC(=O)NCCOC(=O)Nc1cccc(Cl)c1	1	5	4	2	0	·	·
C/C(CC(=O)Nc1ccc([N+](=O)[O-])cc1)=N\NC(=O)c1ccccc1[N+](=O)[O-]	5	18	4	11*	0	1	3
Cc1ccc(-c2cc(N)n(-c3ccc(F)cc3)n2)cc1	1	9	4	13*	0	2	6
COc1ccc(N(C)S(=O)(=O)c2cccc(C(=O)Nc3nc4ccccc4[nH]3)c2)cc1	-24	8	1	-15	0	·	·
CCN(C)C(=O)CN1C(=O)C2CCCCN2C(=O)c2ccccc21 (stereo unspecified)	-2	-15	3	-1	·	·	·
CC(=O)c1ccc(NC(=O)CCS(=O)(=O)c2ccc3c(c2)n(C)c(=O)c(=O)n3C)cc1	·	·	·	·	0	·	·
CCOC(CNC(=O)Cn1nc(C)c2ccccc21)OCC	1	4	2	9.9*	-1	-2	2
SMILES	PLC-beta3 inh	ADAM10 inh	ADAM17 inh	PLCg1 inh	Tb MetRS inh	PLCg1 ctr	PLCb3 confirm
Cc1cc(NC(=O)COc2ccccc2C(N)=O)no1	4	0	-3	9.5*	0	-1	4
Cc1ccc(C2=N/C(=C\c3coc4ccccc4c3=O)C(=O)O2)cc1	-25	-15	-9	-11	·	·	·
CCCn1c(=O)c2c(nc3n2CCN3Cc2ccco2)n(C)c1=O	-5	1	-4	-1	0	·	·
O=C(NCc1ccc2c(c1)OCO2)C1COc2ccccc2O1 (stereo unspecified)	5	8	8	11*	0	-5	-2
COC(=O)C1=C(N)Oc2cc(C)n(Cc3cccnc3)c(=O)c2C1c1cccc(OC)c1OC (stereo unspecified)	9	-6	4	9.7*	-1	-6	-2
Cc1cc(=O)n(C)c(=O)n1CCCCCN1CCCC1	7	7	4	11*	-1	3	4
CC(C)CNC(=O)C1(C)CCCCCN1C(=O)c1cc2ccccc2s1 (stereo unspecified)	7	10	2	14*	0	-5	2
CC(=O)c1ccc(S(=O)(=O)N2CCN(c3ccnc4cc(Cl)ccc34)CC2)cc1	-2	6	2	-4	0	·	·
CC(C)[C@H](NC(=O)[C@@H]1Cc2c([nH]c3ccccc23)C2c3ccccc3C(=O)N21)C(=O)N1CCC[C@@H]1C(=O)O (stereo partly specified)	-57	-110	-25	-45	-1	·	·
NS(=O)(=O)c1ccc(CCNC(=O)C2CCCCN2S(=O)(=O)c2ccccc2)cc1 (stereo unspecified)	4	7	0	13*	-1	-6	-2
COCc1[nH][nH]c(=O)c1C=Nc1ccc(OC(F)(F)F)cc1	11*	7	3	2	-1	-4	0
NS(=O)(=O)c1ccc(N/N=C/c2ccc[nH]2)c([N+](=O)[O-])c1	3	7	5	12*	-1	2	7
Cc1ccccc1CN1CCCCC(NC(=O)C(C)(C)C)C1=O (stereo unspecified)	1	2	-3	-2	·	·	·
O=S(=O)(NC1CCCCC1Oc1ccccc1)c1ccc(Cl)cc1 (stereo unspecified)	1	8	1	0	-1	·	·
Cc1ccc(NS(=O)(=O)c2ccc(C)c(NC(=S)NCCN3CCOCC3)c2)c(C)c1	-3	0	-4	3	0	·	·

Screening data: PubChem, The Scripps Research Institute Molecular Screening Center
